Key:
[1] = target: Butyrylcholinesterase (BuChE) (Rattus norvegicus, UniProt Q9JKC1); test: Inhibition of BuChE in rat serum at 50 uM using S-butylthiocholine iodide as substrate by Ellman's method relative to control; format: cell-free; details: probe S-butylthiocholine iodide
Procedure, shortened: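 Rat serum (25%) as BuChE source, S-butylthiocholine iodide 1 mM, DTNB 0.2%, in 0.1 mM phosphate buffer pH 7.4, 37 °C 15 min (modified Ellman); absorbance change at 405 nm. Three independent experiments, each in triplicate.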

[2] = target: Amyloid-beta precursor protein (Homo sapiens) (UniProt P05067); test: Inhibition of HFIP-pretreated self-induced amyloid beta (1 to 42) (unknown origin) aggregation at 25 uM measured after 24 hrs by ThT fluorescence assay relative to control
Amyloid-beta precursor protein (Homo sapiens), sequence (P05067 whole entry): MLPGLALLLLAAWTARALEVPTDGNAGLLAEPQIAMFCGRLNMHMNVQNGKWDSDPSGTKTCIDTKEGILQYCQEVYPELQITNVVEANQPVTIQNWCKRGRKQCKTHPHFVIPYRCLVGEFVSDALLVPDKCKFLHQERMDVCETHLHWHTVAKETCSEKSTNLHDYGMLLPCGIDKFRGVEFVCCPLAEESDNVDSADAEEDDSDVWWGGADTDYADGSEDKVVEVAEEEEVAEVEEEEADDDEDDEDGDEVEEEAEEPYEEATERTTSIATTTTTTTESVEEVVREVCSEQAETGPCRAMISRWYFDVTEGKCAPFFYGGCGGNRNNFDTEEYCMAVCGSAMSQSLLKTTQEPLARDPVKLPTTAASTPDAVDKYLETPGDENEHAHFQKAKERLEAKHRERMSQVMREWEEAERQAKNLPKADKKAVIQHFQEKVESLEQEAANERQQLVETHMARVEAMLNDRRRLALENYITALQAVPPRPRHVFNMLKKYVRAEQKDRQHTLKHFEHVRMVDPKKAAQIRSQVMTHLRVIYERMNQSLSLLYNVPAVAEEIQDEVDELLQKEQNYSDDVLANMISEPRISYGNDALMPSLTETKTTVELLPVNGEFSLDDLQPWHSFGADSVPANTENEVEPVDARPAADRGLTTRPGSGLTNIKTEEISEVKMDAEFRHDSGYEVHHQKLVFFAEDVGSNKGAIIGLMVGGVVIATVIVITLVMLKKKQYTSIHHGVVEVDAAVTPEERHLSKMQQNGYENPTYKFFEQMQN
Procedure, shortened: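 Aβ1-42 was pretreated in HFIP for 24 h at room temperature, dried, and dissolved in DMSO to a 200 µM stock. Aβ (25 µM) was incubated with compound (25 µM) at 37 °C for 24 h. ThT was added at 5 µM in glycine-NaOH, pH 8.5. Fluorescence ex 446/em 490 nm, background-subtracted; inhibition = (1−IFi/IFc)×100. Triplicate.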

[3] = target: T1, Amine oxidase [flavin-containing] B (Homo sapiens, UniProt P27338); test: Inhibition of recombinant human MAO-B expressed in baculovirus infected BTI insect cells at 10 uM using kynuramine as substrate measured after 30 mins by fluorescence based assay relative to control; details: 0.5 h
T1 sequence (P27338 whole entry): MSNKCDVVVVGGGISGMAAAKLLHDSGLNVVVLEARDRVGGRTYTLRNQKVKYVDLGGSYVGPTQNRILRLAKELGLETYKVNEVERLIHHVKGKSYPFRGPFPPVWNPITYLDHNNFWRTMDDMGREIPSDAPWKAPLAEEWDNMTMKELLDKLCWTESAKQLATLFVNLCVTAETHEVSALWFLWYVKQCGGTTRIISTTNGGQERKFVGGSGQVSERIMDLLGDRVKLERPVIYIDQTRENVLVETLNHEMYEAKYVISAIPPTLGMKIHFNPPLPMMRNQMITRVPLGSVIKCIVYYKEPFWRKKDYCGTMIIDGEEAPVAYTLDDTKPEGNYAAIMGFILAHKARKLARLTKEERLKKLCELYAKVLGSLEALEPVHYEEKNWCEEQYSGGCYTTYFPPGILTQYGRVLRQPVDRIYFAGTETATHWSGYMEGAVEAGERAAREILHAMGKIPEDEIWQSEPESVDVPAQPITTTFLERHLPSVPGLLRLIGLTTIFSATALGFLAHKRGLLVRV
Procedure, shortened: (§1)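 Recombinant human MAO-A or MAO-B (7.5 µg/mL) in 100 mM potassium phosphate, pH 7.4, with 20.2 mM KCl and DMSO below 4%. Kynuramine was 45 µM for MAO-A and 30 µM for MAO-B. Incubation 30 min at 37 °C, stopped with NaOH and water, then centrifuged. Supernatant fluorescence ex 310/em 400 nm. Triplicate.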

[4] = target: T2, Amine oxidase [flavin-containing] A (Homo sapiens, UniProt P21397); test: Inhibition of recombinant human MAO-A expressed in baculovirus infected BTI insect cells at 10 uM using kynuramine as substrate measured after 30 mins by fluorescence based assay relative to control; details: 0.5 h; procedure, shortened: as §1
T2 sequence (P21397 whole entry): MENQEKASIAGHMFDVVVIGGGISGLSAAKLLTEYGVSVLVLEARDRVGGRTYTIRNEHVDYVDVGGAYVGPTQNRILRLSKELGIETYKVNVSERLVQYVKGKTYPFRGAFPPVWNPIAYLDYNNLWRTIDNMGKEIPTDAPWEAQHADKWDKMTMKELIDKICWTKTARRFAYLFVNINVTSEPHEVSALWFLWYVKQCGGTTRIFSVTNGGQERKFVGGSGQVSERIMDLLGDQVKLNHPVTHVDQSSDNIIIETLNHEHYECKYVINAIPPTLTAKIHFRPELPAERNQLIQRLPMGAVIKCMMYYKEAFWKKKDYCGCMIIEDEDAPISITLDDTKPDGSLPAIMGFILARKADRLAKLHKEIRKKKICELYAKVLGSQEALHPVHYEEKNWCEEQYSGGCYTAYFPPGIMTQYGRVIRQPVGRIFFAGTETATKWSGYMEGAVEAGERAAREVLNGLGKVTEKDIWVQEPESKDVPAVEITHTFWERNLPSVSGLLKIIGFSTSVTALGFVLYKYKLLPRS

[5] = target: Acetylcholinesterase (Electrophorus electricus, UniProt O42275); test: Inhibition of Electrophorus electricus AChE using […] as substrate incubated for 15 mins by Ellman's method
Acetylcholinesterase, sequence (O42275 whole entry): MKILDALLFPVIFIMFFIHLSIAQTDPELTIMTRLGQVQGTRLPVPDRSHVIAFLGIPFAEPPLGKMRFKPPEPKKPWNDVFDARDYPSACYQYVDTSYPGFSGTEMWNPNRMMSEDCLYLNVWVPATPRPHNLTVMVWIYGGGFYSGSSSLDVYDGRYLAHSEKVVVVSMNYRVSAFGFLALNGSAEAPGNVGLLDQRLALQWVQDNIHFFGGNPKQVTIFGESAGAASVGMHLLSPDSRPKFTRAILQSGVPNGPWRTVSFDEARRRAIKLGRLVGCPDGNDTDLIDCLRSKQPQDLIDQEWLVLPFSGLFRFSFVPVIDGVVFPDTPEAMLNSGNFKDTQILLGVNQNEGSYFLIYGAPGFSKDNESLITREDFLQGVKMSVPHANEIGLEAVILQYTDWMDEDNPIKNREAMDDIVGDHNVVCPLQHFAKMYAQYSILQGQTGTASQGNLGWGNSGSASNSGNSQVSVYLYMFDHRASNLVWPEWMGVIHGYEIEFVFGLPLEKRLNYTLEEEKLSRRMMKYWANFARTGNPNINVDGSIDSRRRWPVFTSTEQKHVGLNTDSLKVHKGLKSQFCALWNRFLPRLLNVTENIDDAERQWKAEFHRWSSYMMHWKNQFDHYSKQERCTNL

[6] = Antioxidant activity assessed as trolox equivalent of AAPH-induced radical scavenging activity at 5 uM preincubated for 15 mins followed by AAPH addition measured every min for 90 mins by ORAC-FL assay; format: functional
Procedure, shortened: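 ORAC-FL in 75 mM phosphate buffer, pH 7.4. Sample at 5 µM was preincubated with fluorescein (150 nM final) for 15 min at 37 °C, then AAPH was added (12 mM final). Fluorescence (ex 485/em 535 nm) was read every minute for 90 min. […] Triplicate, at least three independent assays.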

[7] = Permeability of the compound at 100 ug/ml measured after 18 hrs by PAMPA assay; format: ADME; details: read-out: permeability
Procedure, shortened: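 PAMPA-BBB. Filter coated with porcine brain lipid in dodecane. Compound (DMSO stock 5 mg/mL) was diluted to 100 µg/mL in PBS/EtOH (70:30) in the donor well, with PBS/EtOH in the acceptor. Left 18 h at 25 °C. Acceptor concentration read at ten wavelengths in four wells. Three independent runs, validated with 11 reference drugs.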

Butyrylcholinesterase (BuChE), sequence (Q9JKC1 whole entry): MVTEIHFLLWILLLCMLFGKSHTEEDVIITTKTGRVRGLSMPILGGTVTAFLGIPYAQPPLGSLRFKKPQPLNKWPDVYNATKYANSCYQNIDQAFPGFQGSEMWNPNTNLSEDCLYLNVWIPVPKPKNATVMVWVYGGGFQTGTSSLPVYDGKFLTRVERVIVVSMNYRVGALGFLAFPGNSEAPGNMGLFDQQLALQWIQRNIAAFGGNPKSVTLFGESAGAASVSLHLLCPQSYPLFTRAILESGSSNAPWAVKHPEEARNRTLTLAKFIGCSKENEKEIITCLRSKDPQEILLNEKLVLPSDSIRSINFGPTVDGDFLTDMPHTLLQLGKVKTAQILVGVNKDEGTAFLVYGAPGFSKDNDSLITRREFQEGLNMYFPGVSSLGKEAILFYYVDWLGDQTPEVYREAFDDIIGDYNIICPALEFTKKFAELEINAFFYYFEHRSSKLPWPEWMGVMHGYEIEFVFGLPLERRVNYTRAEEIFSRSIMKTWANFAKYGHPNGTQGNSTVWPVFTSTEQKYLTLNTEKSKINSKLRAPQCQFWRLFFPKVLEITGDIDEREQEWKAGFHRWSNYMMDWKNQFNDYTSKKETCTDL

Compound | inhibition at 50 µM [1] | inhibition [2] | inhibition at 10 µM [3] | inhibition at 10 µM [4] | IC50 [5] | Activity [6] | Papp at 18 h, 100 ug/ml [7]
COc1cc2c(cc1OC)/C(=C/CCCN1CCCCC1)OC2=O | 21.9% | 4.9% | 32.3% | 1.95% | 4560 nM | 0.28 µMequiv/µM | –
CCN(CCC/C=C1\OC(=O)c2cc(OC)c(OC)cc21)Cc1ccc(N(C)C)cc1 | 13.6% | 22% | 8.86% | 12.9% | 23400 nM | 2.75 µMequiv/µM | –
COc1cc2c(cc1OC)/C(=C\CCCN(C)Cc1ccccc1)OC2=O | 27.3% | 8.6% | 1.09% | 17.9% | 640 nM | 0.49 µMequiv/µM | –
CCN(CCC/C=C1/OC(=O)c2cc(OC)c(OC)cc21)Cc1ccccc1N(C)C | 43.1% | 8.2% | 2.1% | 30% | 350 nM | 1.07 µMequiv/µM | –
COc1ccccc1CN(C)CCC/C=C1/OC(=O)c2cc(OC)c(OC)cc21 | 21.9% | 19.1% | 9.44% | 4.9% | 410 nM | 0.38 µMequiv/µM | –
CCN(CC)CCCCC1OC(=O)c2cc(OC)c(OC)cc21 (centres undefined) | 5.1% | 15% | 21.5% | 2.45% | 14700 nM | 0.31 µMequiv/µM | –
CCN(CCCCC1OC(=O)c2cc(OC)c(OC)cc21)Cc1ccccc1OC (centres undefined) | 29.8% | 13.8% | 10.4% | 27.8% | 370 nM | 0.74 µMequiv/µM | –
COc1cc2c(cc1OC)/C(=C/CCCN(C)Cc1ccccc1)OC2=O | 12.2% | 11.7% | 11.9% | 10.9% | 340 nM | 0.32 µMequiv/µM | –
COc1cc2c(cc1OC)/C(=C\CCCCCN(C)Cc1ccccc1)OC2=O | 17.6% | 12.4% | 5.66% | 22.3% | 4.84 nM | 0.43 µMequiv/µM | 10.3 ×10⁻⁶ cm/s
CCN(CCC/C=C1\OC(=O)c2cc(OC)c(OC)cc21)Cc1ccccc1 | 17.3% | 17% | 13.8% | 10.4% | 360 nM | 0.36 µMequiv/µM | –
CCN(CCCCCCC1OC(=O)c2cc(OC)c(OC)cc21)Cc1ccccc1N(C)C (centres undefined) | 40.5% | 7.66% | 13.4% | 14.3% | 1240 nM | 0.6 µMequiv/µM | –
COc1cc2c(cc1OC)C(CCCCN(C)Cc1ccccc1)OC2=O (centres undefined) | 11.5% | 8.9% | 6.4% | 8% | 350 nM | 0.29 µMequiv/µM | –
CCN(CC)CCC/C=C1/OC(=O)c2cc(OC)c(OC)cc21 | 4.19% | 15.1% | 19.7% | 5.77% | 6260 nM | 0.22 µMequiv/µM | –
CCN(CCC/C=C1/OC(=O)c2cc(OC)c(OC)cc21)Cc1ccc(N(C)C)cc1 | 14.1% | 21.7% | 17% | 12.7% | 13800 nM | 2.89 µMequiv/µM | –
CCN(CCCCC/C=C1/OC(=O)c2cc(OC)c(OC)cc21)Cc1ccccc1N(C)C | 35.2% | 13% | 7.3% | 28% | 890 nM | 1.2 µMequiv/µM | –
CCN(CCC/C=C1\OC(=O)c2cc(OC)c(OC)cc21)Cc1ccccc1OC | 18.7% | 23.8% | 12% | 26.7% | 1540 nM | 0.94 µMequiv/µM | –
COc1ccccc1CN(C)CCCCC1OC(=O)c2cc(OC)c(OC)cc21 (centres undefined) | 21.7% | 14.4% | 5.7% | 0.25% | 490 nM | 0.27 µMequiv/µM | –
COc1cc2c(cc1OC)C(CCCCCCN(C)Cc1ccccc1)OC2=O (centres undefined) | 13.9% | 13% | 16.3% | 7.88% | 160 nM | 0.25 µMequiv/µM | 13.6 ×10⁻⁶ cm/s
CCN(CCCCC1OC(=O)c2cc(OC)c(OC)cc21)Cc1ccccc1N(C)C (centres undefined) | 44.8% | 15.3% | 15% | 17.8% | 260 nM | 0.43 µMequiv/µM | –
COc1ccccc1CN(C)CCC/C=C1\OC(=O)c2cc(OC)c(OC)cc21 | 16.8% | 15.1% | 10.3% | 2.9% | 1640 nM | 0.44 µMequiv/µM | –
CCN(CCCCC1OC(=O)c2cc(OC)c(OC)cc21)Cc1ccccc1 (centres undefined) | 23.1% | 15.6% | 5.51% | 7.1% | 580 nM | 0.23 µMequiv/µM | –
CCN(CCC/C=C1/OC(=O)c2cc(OC)c(OC)cc21)Cc1ccccc1 | 11% | 30.3% | 15.8% | 12.6% | 1400 nM | 0.52 µMequiv/µM | –
COc1cc2c(cc1OC)/C(=C\CCCN1CCCCC1)OC2=O | 26.9% | 11.3% | 38.8% | 1.52% | 440 nM | 0.32 µMequiv/µM | –
CCN(CCCCC1OC(=O)c2cc(OC)c(OC)cc21)Cc1ccc(N(C)C)cc1 (centres undefined) | 6.2% | < 5% | 9.47% | 12.1% | 24900 nM | 2.59 µMequiv/µM | –
CCN(CCC/C=C1\OC(=O)c2cc(OC)c(OC)cc21)Cc1ccccc1N(C)C | 40.5% | 15.4% | 9.9% | 29.1% | 210 nM | 0.78 µMequiv/µM | –
COc1cc2c(cc1OC)C(CCCCN1CCCCC1)OC2=O (centres undefined) | 8.14% | < 5% | 34.7% | 1.92% | 15800 nM | 0.22 µMequiv/µM | –
CCN(CCC/C=C1/OC(=O)c2cc(OC)c(OC)cc21)Cc1ccccc1OC | 19.1% | 19% | 4.8% | 27.1% | 800 nM | 0.53 µMequiv/µM | –

From ChEMBL document CHEMBL4616631, “Design, synthesis and evaluation of phthalide alkyl tertiary amine derivatives as promising acetylcholinesterase inhibitors with high potency and selectivity against Alzheimer's disease” (Bioorg Med Chem, 2020)
